What was measured:
[1] = target: T1, Amine oxidase [flavin-containing] A (Homo sapiens, UniProt P21397); experiment: (§1) Inhibition of recombinant human MAO-A expressed in baculovirus infected BTI insect cells at 10^-4 to 10^-3 uM using tyramine as substrate pretreated for 30 mins followed by substrate addition incubated for 30 mins measured at 5 mins interval by horse-radish peroxidase/amplex red-based fluorometric method relative to control; details: 0.5 h
T1 sequence (P21397 whole entry): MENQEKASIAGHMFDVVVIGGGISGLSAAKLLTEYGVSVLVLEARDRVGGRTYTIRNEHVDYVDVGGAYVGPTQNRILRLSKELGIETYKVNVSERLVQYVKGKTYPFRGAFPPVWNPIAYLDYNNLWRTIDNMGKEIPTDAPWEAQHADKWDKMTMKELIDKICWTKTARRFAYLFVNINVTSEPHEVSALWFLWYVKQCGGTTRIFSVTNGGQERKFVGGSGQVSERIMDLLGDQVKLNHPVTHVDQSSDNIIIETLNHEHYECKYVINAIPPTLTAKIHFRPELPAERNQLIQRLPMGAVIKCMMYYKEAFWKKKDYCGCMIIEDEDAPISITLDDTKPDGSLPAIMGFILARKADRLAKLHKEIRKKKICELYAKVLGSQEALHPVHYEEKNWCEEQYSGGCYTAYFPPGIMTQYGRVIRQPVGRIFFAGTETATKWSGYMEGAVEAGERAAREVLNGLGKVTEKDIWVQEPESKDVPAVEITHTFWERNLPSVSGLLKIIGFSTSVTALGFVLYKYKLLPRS
Method in brief: (§2)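 Recombinant hMAO-A (0.5 U/mL stock) or hMAO-B (0.64 U/mL stock) in phosphate buffer, preincubated with inhibitor (solutions 10^-3 to 10^-9 M in 2% DMSO) for 30 min at 37°C. Working solution (HRP, Amplex Red, tyramine) then added for 30 min at 37°C, with fluorescence (Ex/Em 535/587 nm) read every 5 min. Background-subtracted against DMSO control; quadruplicate.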

[2] = target: T1, Amine oxidase [flavin-containing] A; experiment: Inhibition of recombinant human MAO-A expressed in baculovirus infected BTI insect cells using tyramine as substrate pretreated for 30 mins followed by substrate addition incubated for 30 mins measured at 5 mins interval by horse-radish peroxidase/amplex red-based fluorometric method
Method in brief: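 Recombinant hMAO-A (0.5 U/mL stock) or hMAO-B (0.64 U/mL stock) in phosphate buffer, preincubated with inhibitor (solutions 10^-3 to 10^-9 M in 2% DMSO) for 30 min at 37°C. Background-subtracted against DMSO control; quadruplicate.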

[3] = target: T2, Amine oxidase [flavin-containing] B (Homo sapiens, UniProt P27338); experiment: Inhibition of recombinant human MAO-B expressed in baculovirus infected BTI insect cells using tyramine as substrate pretreated for 30 mins followed by substrate addition incubated for 30 mins measured at 5 mins interval by horse-radish peroxidase/amplex red-based fluorometric method; format: cell-based
T2 sequence (P27338 whole entry): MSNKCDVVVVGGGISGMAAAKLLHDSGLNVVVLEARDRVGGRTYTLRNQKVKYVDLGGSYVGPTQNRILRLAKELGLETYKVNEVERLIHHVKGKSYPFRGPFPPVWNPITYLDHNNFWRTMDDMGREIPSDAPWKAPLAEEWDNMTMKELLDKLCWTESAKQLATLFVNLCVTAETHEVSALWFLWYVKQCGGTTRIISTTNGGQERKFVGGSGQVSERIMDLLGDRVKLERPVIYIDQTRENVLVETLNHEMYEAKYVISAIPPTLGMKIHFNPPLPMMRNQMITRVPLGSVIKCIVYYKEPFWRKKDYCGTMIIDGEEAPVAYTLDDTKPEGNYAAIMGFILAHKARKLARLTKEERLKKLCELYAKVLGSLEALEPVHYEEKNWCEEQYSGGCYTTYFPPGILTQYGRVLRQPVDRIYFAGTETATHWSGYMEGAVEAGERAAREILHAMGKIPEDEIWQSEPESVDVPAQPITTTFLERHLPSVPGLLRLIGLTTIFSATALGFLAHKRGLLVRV

Homo sapiens = species on record: Homo sapiens; experiment: Selectivity index, ratio of IC50 for recombinant human MAO-A expressed in baculovirus infected BTI insect cells to IC50 for recombinant human MAO-B expressed in baculovirus infected BTI insect cells
Method in brief: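 Selectivity index calculated as IC50(MAO-A)/IC50(MAO-B), with both IC50 values from the fluorometric tyramine/HRP/Amplex Red inhibition assay.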

[4] = target: T2, Amine oxidase [flavin-containing] B; experiment: as §1, with “MAO-B” for “MAO-A”, “method” for “method relative to control”; details: 0.5 h; method in brief: as §2

Structure (SMILES): C#CCn1c(-c2ccc(C(=O)N/N=C/c3ccc(Cl)cc3)cc2)nc2ccccc21
- inhibition (INH) [1]: < 50%
- IC50 [2]: ≥ 100 µM
- IC50 [3]: 10.2 µM
- Ratio IC50 (Homo sapiens): > 9.85

Structure (SMILES): C#CCn1c(-c2ccc(C(=O)N/N=C/c3ccccc3OC)cc2)nc2ccccc21
- inhibition (INH) [1]: Not Active
- inhibition (INH) [4]: Not Active
- IC50 [2]: ≥ 1000 µM
- IC50 [3]: ≥ 1000 µM

Structure (SMILES): C#CCn1c(-c2ccc(C(=O)N/N=C/c3cccc(OC)c3OC)cc2)nc2ccccc21
- IC50 [2]: 53.5 µM
- IC50 [3]: 18.5 µM
- Ratio IC50 (Homo sapiens): 2.89

Structure (SMILES): C#CCn1c(-c2ccc(C(=O)N/N=C/c3cccn3C)cc2)nc2ccccc21
- inhibition (INH) [1]: < 50%
- IC50 [2]: ≥ 100 µM
- IC50 [3]: 12.2 µM
- Ratio IC50 (Homo sapiens): > 8.22

Structure (SMILES): C#CCn1c(-c2ccc(C(=O)N/N=C/c3cccc(O)c3)cc2)nc2ccccc21
- inhibition (INH) [1]: Not Active
- inhibition (INH) [4]: Not Active
- IC50 [2]: ≥ 1000 µM
- IC50 [3]: ≥ 1000 µM

Structure (SMILES): C#CCn1c(-c2ccc(C(=O)N/N=C/c3ccc([N+](=O)[O-])s3)cc2)nc2ccccc21
- IC50 [2]: 27.1 µM
- IC50 [3]: 0.881 µM
- Ratio IC50 (Homo sapiens): 30.7

Structure (SMILES): C#CCn1c(-c2ccc(C(=O)N/N=C/c3ccc[nH]3)cc2)nc2ccccc21
- inhibition (INH) [1]: Not Active
- inhibition (INH) [4]: Not Active
- IC50 [2]: ≥ 1000 µM
- IC50 [3]: ≥ 1000 µM

Structure (SMILES): C#CCn1c(-c2ccc(C(=O)N/N=C/c3cc(OC)cc(OC)c3)cc2)nc2ccccc21
- inhibition (INH) [1]: < 50%
- IC50 [2]: ≥ 100 µM
- IC50 [3]: 25.2 µM
- Ratio IC50 (Homo sapiens): > 3.96

Structure (SMILES): C#CCn1c(-c2ccc(C(=O)N/N=C/c3cccc(OC)c3)cc2)nc2ccccc21
- inhibition (INH) [1]: < 50%
- IC50 [2]: ≥ 100 µM
- IC50 [3]: 12.6 µM
- Ratio IC50 (Homo sapiens): > 7.93

Structure (SMILES): C#CCn1c(-c2ccc(C(=O)N/N=C/c3cc(O)cc(O)c3)cc2)nc2ccccc21
- IC50 [2]: 19.6 µM
- IC50 [3]: 10.3 µM
- Ratio IC50 (Homo sapiens): 1.9

Structure (SMILES): C#CCn1c(-c2ccc(C(=O)N/N=C/c3cccs3)cc2)nc2ccccc21
- inhibition (INH) [1]: Not Active
- inhibition (INH) [4]: Not Active
- IC50 [2]: ≥ 1000 µM
- IC50 [3]: ≥ 100 µM

Structure (SMILES): C#CCn1c(-c2ccc(C(=O)N/N=C/c3ccc(O)cc3)cc2)nc2ccccc21
- IC50 [2]: 2.82 µM
- IC50 [3]: 1.97 µM
- Ratio IC50 (Homo sapiens): 1.43

Structure (SMILES): C#CCn1c(-c2ccc(C(=O)N/N=C/c3ccc(OC)cc3)cc2)nc2ccccc21
- IC50 [2]: 43.3 µM
- IC50 [3]: 1.94 µM
- Ratio IC50 (Homo sapiens): 22.3

Reference: ChEMBL document CHEMBL4038273, “MAO enzymes inhibitory activity of new benzimidazole derivatives including hydrazone and propargyl side chains” (Eur J Med Chem, 2017)
